Where “and” joins values, the source holds several entries; their conditions need not be identical. Equal entries are not always repeated. Entries after “also recorded” stand apart in the source; their conditions may differ.
How the values were obtained:
[1] = tested on: A. franciscana larvae; test: Untargeted LC-MS/MS metabolomics of larvae at sublethal concentrations; type: in vivo, Artemia franciscana
[2] = tested on: A. franciscana larvae; test: Pathway enrichment analysis; type: in vivo, Artemia franciscana; settings: sublethal concentrations (LC10 at 48 h)
[3] = tested on: rodent models; settings: cited from earlier work
[4] = tested on: A. franciscana larvae; test: ChemRICH chemical similarity enrichment analysis of deregulated metabolites; type: in vivo, Artemia franciscana
[5] = tested on: Artemia franciscana larvae; test: Teratogenic effect; type: in vivo; settings: for Body length: mean ± SEM
In short: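 Larvae came from cysts hatched 24 h in aerated ASW (pH ≅ 8.5, 28 °C). Thirty larvae were incubated in 1 mL of test-compound dilution (from DMSO stock, 0.17% DMSO, sonicated) at 25–26.5 °C for 24 h and 48 h. Ten larvae per tube had eye-to-tail length measured from images. A linear mixed-effects model (experiment as random effect) compared each treatment with time-matched ASW + 0.17% DMSO vehicle, with Dunnett adjustment.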

[6] = tested on: MCF-7 cell line; settings: cited from earlier work
[7] = rodent models; cited from earlier work
[8] = Acute toxicity assay; type: in vivo, Artemia franciscana; settings: Artemia franciscana, in vivo, pH 8.5
[9] = tested on: Artemia franciscana larvae; test: Acute toxicity assay; type: in vivo; settings: for Mortality %: corrected, mean ± SEM; for LC1 (20% of the LC10): 20% of the LC10 at 24 h, sublethal concentration used for metabolomics; for LC10 (lethal concentration 10%): probit regression
[10] = tested on: A. salina; settings: 2500 mg/L (15 mM); ref 10 (Lestari et al. 2017); cited from earlier work
[11] = LC1 and LC10, 24 and 48 h, vs vehicle control

CCCC(CCC)C(=O)Nc1ccccc1O [HO-AAVPA, N-(2-hydroxyphenyl)-2-propylpentanamide]
Abundance of L-glutamine, L-asparagine, dihydrothymine and dihydrouracil [1, 11]: did not produce any significant impact | Abundance of L-serine and isobutyryl-L-carnitine [1, 11]: did not produce any significant impact | Oxysterols (3beta,7alpha-dihydroxy-5-cholestenoate, 3b-hydroxy-5-cholenoic acid, 7-ketodeoxycholic acid, 4alpha-carboxy-5alpha-cholesta-8-en-3beta-ol) ([1]; LC10): increased | Abundance of some triacylglycerides (TG) ([1]; both concentrations, only at 24 h): downregulated | Abundance of 7E,9E,11-Dodecatrienyl acetate ([1]; most notable change, vs vehicle control): downregulation | Abundance of mintsulfide, 3beta,7alpha-Dihydroxy-5-cholestenoate and 4alpha-Carboxy-5alpha-cholesta-8-en-3beta-ol ([1]; vs vehicle control): raised the abundance | Major deregulated / most impacted metabolic pathways [2]: sphingolipid and glycerophospholipid metabolism; also recorded: glycerophospholipid and sphingolipid metabolism | Toxicity compared to VPA [3]: lower toxicity | Triacylglycerides cluster, abundance of metabolites ([4]; LC1, 24 h): decreased | Triacylglycerides cluster, abundance of metabolites ([4]; LC10, 24 h): increased | Glycerophosphocholines and glycerophosphoethanolamines clusters ([4]; both concentrations, 48 h): mixed changes | Malonyl carnitine ([4]; fatty acid esters, LC1 and LC10, 24 and 48 h): most sustained alterations | Body length ([5]; 0.10 mM (23.53 mg/L), 24 h): 0.79 ± 0.011 | Body length ([5]; 0.10 mM (23.53 mg/L), 48 h): 0.82 ± 0.014 | Body length ([5]; 0.18 mM (42.36 mg/L), 24 h): 0.77 ± 0.007 | Body length ([5]; 0.18 mM (42.36 mg/L), 48 h): 0.78 ± 0.015 | Body length ([5]; 0.32 mM (75.31 mg/L), 24 h): 0.76 ± 0.01 | Body length ([5]; 0.32 mM (75.31 mg/L), 48 h): 0.83 ± 0.011 | Body length ([5]; 0.56 mM (131.78 mg/L), 24 h): 0.7 ± 0.014 | Body length ([5]; 0.56 mM (131.78 mg/L), 48 h): 0.69 ± 0.022 | Body length ([5]; 1.00 mM (235.33 mg/L), 24 h): 0.66 ± 0.018 | Body length ([5]; 1.00 mM (235.33 mg/L), 48 h): 0.58 ± 0.018 | Teratogenicity compared to VPA ([5]; larvae length as morphological indicator): lower teratogenicity; also recorded: lower teratogenic | IC50 [6]: 0.476 mM | Bioavailability compared to VPA [7]: higher bioavailability | LC50 at 24 h [8]: 450 µM and 106 µg/mL | LC50 at 48 h [8]: 320 µM and 75.8 µg/mL | Mortality % ([9]; 0.18 mM (42.36 mg/L), 24 h): 1.03 ± 1.15% | Mortality % ([9]; 0.18 mM (42.36 mg/L), 48 h): 16.96 ± 6.69% | Mortality % ([9]; 0.32 mM (75.31 mg/L), 24 h): 10.41 ± 5.92% | Mortality % ([9]; 0.32 mM (75.31 mg/L), 48 h): 30.34 ± 15.25% | Mortality % ([9]; 0.56 mM (131.78 mg/L), 24 h): 60.16 ± 18.53 % | Mortality % ([9]; 0.56 mM (131.78 mg/L), 48 h): 77.3 ± 13.49 % | Mortality % ([9]; 1.00 mM (235.33 mg/L), 24 h): 97.81 ± 1.1 % | Mortality % ([9]; 1.00 mM (235.33 mg/L), 48 h): 100 ± 0 % | LC1 (20% of the LC10) [9]: 0.04 mM | LC10 (lethal concentration 10%) ([9]; 48 h): 0.13 mM and 29.49 mg/L | Toxicity compared to VPA ([9]; acute toxicity, 24 and 48 h): high toxicity; also recorded: higher toxic effects

CCCC(CCC)C(=O)O [VPA, valproic acid]
Major deregulated / most impacted metabolic pathways [2]: alanine, aspartate, and glutamate metabolism | Lethality [10]: 100% | Ceramide and glycerophosphoinositol clusters, abundance of metabolites ([4]; LC10, sustained up to 48 h): downregulates | Lipid abundance (glycerophospholipid subclasses, linoleic acid and derivatives) ([4]; especially LC1, 48 h): increases | C2-C6 acylcarnitines (fatty acid esters cluster) ([4]; lowest concentration (LC1)): positively impacts | Abundance of amino acids and their derivatives ([4]; most metabolites of the cluster): upward trend | Body length ([5]; 3 mM (499 mg/L), 24 h): 0.78 ± 0.008 | Body length ([5]; 3 mM (499 mg/L), 48 h): 0.8 ± 0.01 | Body length ([5]; 5.4 mM (897 mg/L), 24 h): 0.74 ± 0.012 | Body length ([5]; 5.4 mM (897 mg/L), 48 h): 0.77 ± 0.012 | Body length ([5]; 9.6 mM (1595 mg/L), 24 h): 0.69 ± 0.011 | Body length ([5]; 9.6 mM (1595 mg/L), 48 h): 0.68 ± 0.021 | Body length ([5]; 16.8 mM (2792 mg/L), 24 h): 0.67 ± 0.009 | Body length ([5]; 16.8 mM (2792 mg/L), 48 h): 0.66 ± 0.017 | Body length ([5]; 30 mM (4986 mg/L), 24 h): 0.67 ± 0.008 | Body length ([5]; 30 mM (4986 mg/L), 48 h): 0.64 ± 0.013 | Body length ([5]; 54 mM (8974 mg/L), 24 h): 0.61 ± 0.015 | Body length ([5]; 54 mM (8974 mg/L), 48 h): 0.57 ± 0.017 | Body length ([5]; 96 mM (15,954 mg/L), 24 h): 0.56 ± 0.011 | Body length ([5]; 96 mM (15,954 mg/L), 48 h): 0.54 ± 0.01 | Body length ([5]; 168 mM (27,920 mg/L), 24 h): 0.52 ± 0.014 | Body length ([5]; 168 mM (27,920 mg/L), 48 h): 0.5 ± 0.011 | LC50 [8]: > 1000 µg/mL | LC50 at 24 h [8]: 41.1 mM | LC50 at 48 h [8]: 18.7 mM | Mortality % ([9]; 3 mM (499 mg/L), 24 h): 1.19 ± 3.15% | Mortality % ([9]; 3 mM (499 mg/L), 48 h): 7.06 ± 3.61% | Mortality % ([9]; 5.4 mM (897 mg/L), 24 h): 1.83 ± 3.66% | Mortality % ([9]; 5.4 mM (897 mg/L), 48 h): 4.98 ± 4.86% | Mortality % ([9]; 9.6 mM (1595 mg/L), 24 h): 10.08 ± 8.85% | Mortality % ([9]; 9.6 mM (1595 mg/L), 48 h): 26.43 ± 8.52% | Mortality % ([9]; 16.8 mM (2792 mg/L), 24 h): 11.11 ± 11.85% | Mortality % ([9]; 16.8 mM (2792 mg/L), 48 h): 29.41 ± 11.96% | Mortality % ([9]; 30 mM (4986 mg/L), 24 h): 35.05 ± 12.82% | Mortality % ([9]; 30 mM (4986 mg/L), 48 h): 62.42 ± 14.69 % | Mortality % ([9]; 54 mM (8974 mg/L), 24 h): 37.32 ± 15.84 % | Mortality % ([9]; 54 mM (8974 mg/L), 48 h): 82.22 ± 9.04 % | Mortality % ([9]; 96 mM (15,954 mg/L), 24 h): 70.18 ± 14.77 % | Mortality % ([9]; 96 mM (15,954 mg/L), 48 h): 96.35 ± 2.13 % | Mortality % ([9]; 168 mM (27,920 mg/L), 24 h): 98.85 ± 1.15 % | Mortality % ([9]; 168 mM (27,920 mg/L), 48 h): 100 ± 0 % | LC1 (20% of the LC10) [9]: 1.79 mM | Concentration at which 100% lethality was achieved ([9]; 48 h): above 96 mM | LC10 (lethal concentration 10%) ([9]; 48 h): 4.71 mM and 783.1 mg/L

Reference: article PMC12120116 (Scientific Reports, 2025)
